PfM18AAP inh: PfM18AAP enzyme inhibition; recombinant PfM18AAP, H-Glu-NHMec fluorogenic cleavage; inhibition, % at 7.35 µM; 290,000 tested, 1.2% active; AID 1822;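 active = inhibition above the campaign mean inhibition over all tested compounds plus 3 SD, cut at about 28% in these data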
IMP-1 inh-1: blocks Pseudomonas aeruginosa IMP-1 metallo-beta-lactamase | purified IMP-1, nitrocefin hydrolysis, epi-absorbance fluorescence | inhibition, % at 5.6 µM | 290,000 tested, 0.45% active;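 active = inhibition above the mean plus 3 SD of all compounds in the same screening run, cut at about 4.5% in these data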
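Assay system: purified recombinant IMP-1 beta-lactamase. Input: IMP-1 0.2 nM before substrate addition. Buffer or medium: Zinc- and detergent-supplemented HEPES buffer, pH 7.1. Schedule: 25 °C, 15 min preincubation, 25 min reaction. Signal: Epi-absorbance fluorescence, 480 nm excitation, 530 nm emission. Evaluation: percent inhibition from optical density relative to buffer-blank wells.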
CTSL1 counter: cathepsin L1 inhibition, PFM18AAP counter-screen | 300,000 tested, 0.49% active | AID 1906 | inhibition, % at 5.96 µM | recombinant F. hepatica cathepsin L1, Z-Leu-Arg-MCA fluorescence;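 active = inhibition above the mean of all tested compounds plus 3 SD, set per screening campaign, cut at about 17% in these data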
VIM-2 inhibitor: blocks Pseudomonas aeruginosa VIM-2 metallo-beta-lactamase; purified VIM-2, nitrocefin hydrolysis, epi-absorbance fluorescence; inhibition, % at 5.6 µM; 290,000 tested, 0.89% active; AID 1527;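 active = inhibition above the mean of all tested compounds plus 3 SD, cutoff set per screening run, cut at about 7.5% in these data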;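 note: red hydrolysis product quenches plate fluorescence so inhibitors raise well fluorescence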
IMP-1 inh-2: IMP-1 inhibition, counter-screen for VIM-2 inhibitors | shares compounds with VIM-2 inhibitor | purified IMP-1, nitrocefin hydrolysis, epi-absorbance fluorescence | inhibition, % at 5.6 µM | 1,300 tested, under 10 active; call rule not given here
VIM-2 FRET ctr: inhibits VIM-2 in FRET assay to exclude epi-absorbance artifacts. shares compounds with VIM-2 inhibitor. purified VIM-2, CCF2 FRET substrate hydrolysis. inhibition, % at 5.6 µM. 1,300 tested, 23% active. AID 1857;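 active = inhibition above the mean of all tested compounds plus 3 SD, cut at about 19% in these data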
TEM-1 inh: selectivity counter-screen for VIM-2 inhibitors: E. coli TEM-1 inhibitors; shares compounds with VIM-2 inhibitor; Purified TEM-1, nitrocefin hydrolysis, epi-absorbance fluorescence; inhibition, % at 5.6 µM; 1,300 tested, 3% active;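 active = inhibition above that campaign's mean inhibition plus 3 SD, cut at about 0.46% in these data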
Target sequence (P62593 whole entry, looked up): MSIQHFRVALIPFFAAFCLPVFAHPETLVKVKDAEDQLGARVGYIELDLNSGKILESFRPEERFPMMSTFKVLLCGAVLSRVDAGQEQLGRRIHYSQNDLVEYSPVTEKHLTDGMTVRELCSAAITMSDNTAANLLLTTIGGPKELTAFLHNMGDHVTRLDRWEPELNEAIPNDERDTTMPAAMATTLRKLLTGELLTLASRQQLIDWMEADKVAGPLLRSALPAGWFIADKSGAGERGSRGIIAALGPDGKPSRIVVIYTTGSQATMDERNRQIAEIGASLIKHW
VIM-2 inh conf: confirmation of P. aeruginosa VIM-2 metallo-beta-lactamase inhibitors | shares compounds with VIM-2 inhibitor | purified VIM-2, nitrocefin hydrolysis, epi-absorbance | inhibition, % at 5.6 µM | 1,300 tested, 96% active;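 active = inhibition of the VIM-2 beta-lactamase enzyme above about 11% from the earlier first-round screen, limit read from the data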
Large screens that a line does not name were inactive (follow-up assays come after a bar, where shown). Compounds with a hit are over-represented: about 2.7% of the library has one in this group of screens.

COc1ccc(C(=O)NC(=S)Nc2ccc(CN3CCOCC3)cc2)cc1Br	none
COc1ccc(OC)c(Nc2nc(NCCCN(C)C)nc(N)c2[N+](=O)[O-])c1	VIM-2 inhibitor 18.8 | IMP-1 inh-2 inactive | VIM-2 FRET ctr inactive | TEM-1 inh inactive | VIM-2 inh conf 29.2
O=C(CSc1nnc(NC(=O)c2cccc(F)c2)s1)NC1CC1	none
CN(C)c1ccc(/C=C2\C(=N)N3N=C(CC(=O)N4CCCCC4)SC3=NC2=O)cc1	VIM-2 inhibitor 13.4 | IMP-1 inh-2 inactive | VIM-2 FRET ctr 29.2 | TEM-1 inh inactive | VIM-2 inh conf 18.0
COc1ccc(/C=C/c2cccc[n+]2C)c(O)c1	none
CC(C)Cn1c(=O)c2c(nc3n2CCCN3CCc2ccccc2)n(C)c1=O	none
COc1ccc(OC)c(C2/C(=C(/O)c3ccccc3)C(=O)C(=O)N2Cc2ccco2)c1 (configuration not stated)	VIM-2 inhibitor 66 | IMP-1 inh-2 inactive | VIM-2 FRET ctr 77 | TEM-1 inh inactive | VIM-2 inh conf 70
O=C(CSc1nnc(NC(=O)C2CCCCC2)s1)NCc1ccco1	VIM-2 inhibitor 28 | IMP-1 inh-2 inactive | VIM-2 FRET ctr 62 | TEM-1 inh inactive | VIM-2 inh conf 43
Cc1cc(NCCCCO)n2c(nc3ccccc32)c1C#N	VIM-2 inhibitor 19 | IMP-1 inh-2 inactive | VIM-2 FRET ctr inactive | TEM-1 inh inactive | VIM-2 inh conf 40
Nc1nc(/C=C/c2cccnc2)nc(-c2ccccc2O)n1	VIM-2 inhibitor 23.4 | IMP-1 inh-2 inactive | VIM-2 FRET ctr inactive | TEM-1 inh inactive | VIM-2 inh conf 60.5
COc1ccc(N(C(=O)Cn2nnc(-c3ccc(C)o3)n2)C(C(=O)NC2CCCC2)c2ccncc2)cc1 (configuration not stated)	none
CCOc1ccccc1Nc1cc(C)nc2nc(C)nn12	VIM-2 inhibitor 14.7 | IMP-1 inh-2 inactive | VIM-2 FRET ctr inactive | TEM-1 inh 0.5 | VIM-2 inh conf 28.2
CC(NC(=O)C(=O)N1CCOCC1)C(c1cccs1)N1CCN(c2ccccc2F)CC1 (configuration not stated)	none
Cc1sc(NC(=O)C2CSC3(C)CCC(=O)N23)nc1-c1ccccc1 (configuration not stated)	none (no result: PfM18AAP inh, IMP-1 inh-1, VIM-2 inhibitor)
CN(C)S(=O)(=O)c1ccc(C(=O)NCc2ccc3[nH]c4c(c3c2)CCCC4)cc1	VIM-2 inhibitor 14 | IMP-1 inh-2 inactive | VIM-2 FRET ctr 28 | TEM-1 inh inactive | VIM-2 inh conf 25
O=C(CSC1CC(=O)N(c2ccc(C(=O)O)cc2)C1=O)Nc1ccc(Cl)cc1 (configuration not stated)	none
COc1ccccc1NC(=S)N1CCN(C(=O)C2CCCO2)CC1 (configuration not stated)	none
CN1CCN(CCCNC(=O)c2cc3c(=O)n(C)c4ccccc4c3s2)CC1	VIM-2 inhibitor 21.4 | IMP-1 inh-2 inactive | VIM-2 FRET ctr inactive | TEM-1 inh inactive | VIM-2 inh conf 29.1
Cc1ccc(COc2ccsc2-c2n[nH]c(=S)n2C)cc1	VIM-2 inhibitor 34.1 | IMP-1 inh-2 inactive | VIM-2 FRET ctr 61.5 | TEM-1 inh inactive | VIM-2 inh conf 40.6
CC(=O)Oc1ccc2c3c(c(=O)oc2c1)CCCC3	none
O=C(NCCCN1CCCCCC1)c1cc2c(=O)oc3ccccc3c2s1	VIM-2 inhibitor 15.6 | IMP-1 inh-2 inactive | VIM-2 FRET ctr inactive | TEM-1 inh inactive | VIM-2 inh conf 24.6
CCCc1n[nH]c(=S)n1Cc1ccco1	VIM-2 inhibitor 17 | IMP-1 inh-2 inactive | VIM-2 FRET ctr 40 | TEM-1 inh inactive | VIM-2 inh conf 25
O=S(=O)(Nc1ncccn1)c1ccc(NC(=S)Nc2cccc(Cl)c2)cc1	none
O=Cc1c(NCc2ccc(Cl)cc2)c2ccccc2[nH]c1=O	VIM-2 inhibitor 14.2 | IMP-1 inh-2 inactive | VIM-2 FRET ctr 37.9 | TEM-1 inh inactive | VIM-2 inh conf 23.8
CCc1nn(CC(=O)NCCC(C)C)c(=O)c2cc3c(OC)cccc3n12	none
Cc1nc(C)c(/C(O)=C/c2nc3ccccc3oc2=O)s1	VIM-2 inhibitor 18.7 | IMP-1 inh-2 inactive | VIM-2 FRET ctr inactive | TEM-1 inh inactive | VIM-2 inh conf inactive
COc1ccccc1-n1c(-c2ccccc2)n[nH]c1=S	VIM-2 inhibitor 15 | IMP-1 inh-2 inactive | VIM-2 FRET ctr 46 | TEM-1 inh inactive | VIM-2 inh conf 26
COc1ccc(OC)c(NC(=O)c2nc(-c3ccccc3)oc2C)c1	none
O=C(CN1C2=NCCN2c2ccccc21)c1ccc(Br)s1	none
COc1cccc(CNC(=O)c2ccccc2SCC(=O)N2CCCC2)c1	none (no result: PfM18AAP inh, IMP-1 inh-1, VIM-2 inhibitor)
O=C(Nc1ccccc1Cl)N1CCN(c2ccc3nnc(-c4ccccc4)n3n2)CC1	VIM-2 inhibitor 15.7 | IMP-1 inh-2 inactive | VIM-2 FRET ctr inactive | TEM-1 inh inactive | VIM-2 inh conf 24.2
O=C(NCc1cccc(Cl)c1)c1cccc(OC2CCN(C(=O)C3CC3)CC2)c1	VIM-2 inhibitor 25.3 | IMP-1 inh-2 inactive | VIM-2 FRET ctr inactive | TEM-1 inh inactive | VIM-2 inh conf inactive
O=C(N/N=C/c1ccncc1)/C(=C/c1ccccc1)NC(=O)c1ccccc1	none
CCCOc1ccccc1C(=O)Nc1ccc(S(=O)(=O)N2CCN(C)CC2)cc1	VIM-2 inhibitor 50.9 | IMP-1 inh-2 inactive | VIM-2 FRET ctr inactive | TEM-1 inh inactive | VIM-2 inh conf 65.5
Cc1cccc2nc(COc3ccc(Cl)c4cccnc34)cn12	none
Cn1ccc(/C=N/N=C2/NC(=O)CS2)n1	none
Cc1nc2ccccc2c(C)c1CC(=O)N(C)CC(=O)Nc1cccc(F)c1	none (no result: PfM18AAP inh, IMP-1 inh-1, VIM-2 inhibitor)
Cc1ccc(Nc2nnc(SCc3cc(=O)n4ccsc4n3)s2)c(C)c1	none
CCN(CC(=O)Nc1ccc(NC(C)=O)cc1)C(=O)c1cccnc1Sc1ccc(C)c(C)c1	none (no result: PfM18AAP inh, IMP-1 inh-1, VIM-2 inhibitor)
Cc1ccc(-c2nnc3c4ccccc4c(C)nn23)cc1S(=O)(=O)N1CCN(CCO)CC1	VIM-2 inhibitor 25.2 | IMP-1 inh-2 inactive | VIM-2 FRET ctr inactive | TEM-1 inh inactive | VIM-2 inh conf 48.1
O=C(NCCCN1CCOCC1)c1nn2c(C(F)(F)F)cc(-c3ccco3)nc2c1Cl	VIM-2 inhibitor 12.3 | IMP-1 inh-2 inactive | VIM-2 FRET ctr inactive | TEM-1 inh inactive | VIM-2 inh conf 17.9
CCN1CCN(CCCNC(=O)c2cc3c(=O)oc4ccc(C)cc4c3s2)CC1	VIM-2 inhibitor 12.7 | IMP-1 inh-2 inactive | VIM-2 FRET ctr inactive | TEM-1 inh inactive | VIM-2 inh conf 18.6
CCOc1ccc2nc(NCCNC(=S)NCCCN(C)C)c(C#N)cc2c1	VIM-2 inhibitor 13 | IMP-1 inh-2 inactive | VIM-2 FRET ctr inactive | TEM-1 inh inactive | VIM-2 inh conf 18

Source: PubChem BioAssay (The Scripps Research Institute Molecular Screening Center)
